These results are taken from ChEMBL document CHEMBL3045526, “Tailoring the structure of aminobisphosphonates to target plant P5C reductase” (J Agric Food Chem, 2008).

This experiment concerns the target T1, Pyrroline-5-carboxylate reductase (Arabidopsis thaliana, UniProt P54904).
T1 sequence (P54904 whole entry): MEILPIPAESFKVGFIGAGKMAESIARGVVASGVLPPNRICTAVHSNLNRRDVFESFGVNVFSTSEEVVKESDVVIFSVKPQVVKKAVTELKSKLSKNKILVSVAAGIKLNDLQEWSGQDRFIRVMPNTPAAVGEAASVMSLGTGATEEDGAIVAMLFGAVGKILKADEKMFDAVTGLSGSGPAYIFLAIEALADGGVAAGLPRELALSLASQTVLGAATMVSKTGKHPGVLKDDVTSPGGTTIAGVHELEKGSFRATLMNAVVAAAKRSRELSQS
The experiment in a line: Inhibition of Arabidopsis thaliana P5C assessed as reduction in NADH oxidation incubated at 35 degC up to 10 min. Put shortly: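 P5C reductase partially purified from stationary-phase A. thaliana cultured cells. Forward reaction run in 100 mM Tris-HCl pH 8.0, 0.1 mM MgCl2, 2 mM DL-P5C, 0.25 mM NADH, with 0.15–0.20 nkat enzyme. A340 followed at 35 °C for up to 10 min against P5C-free blanks. Inhibitor final 5 µM–5 mM (pH 7.5–8.0), triplicate. IC50 by linear regression of % activity vs log concentration.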

The IC50 is the point on the concentration scale where inhibition reaches its midpoint. Consider `O=P(O)(O)C(O)c1ccc(Cl)cc1Cl` (racemic) [(2,4-DICHLOROPHENYL)(HYDROXY)METHYLPHOSPHONIC ACID], for which the IC50 was determined as 5.8 mM. Then `NC(c1cccc(Cl)c1)P(=O)(O)O` (racemic) [AMINO(3-CHLOROPHENYL)METHYLPHOSPHONIC ACID], with 35.6 mM; and `O=P(O)(O)C(Nc1cc(Cl)ccc1Cl)P(=O)(O)O` [2,5-DICHLOROPHENYLAMINOMETHYLENEBISPHOSPHONIC ACID], with 0.73 mM.

`O=P(O)(O)C(Nc1ccc(Cl)cc1)P(=O)(O)O` [(4-CHLOROPHENYLAMINO)METHYLENEDIPHOSPHONIC ACID]: the IC50 came out at 0.86 mM. Under `O=P(O)(O)C(O)c1cccc(Cl)c1Cl` (racemic) [(2,3-DICHLOROPHENYL)(HYDROXY)METHYLPHOSPHONIC ACID] stands 4.9 mM; under `O=P(O)(O)C(O)c1ccc(Cl)cc1` (racemic) [(4-CHLOROPHENYL)(HYDROXY)METHYLPHOSPHONIC ACID], 45.5 mM.

As for `NC(c1ccccc1Br)P(=O)(O)O` (racemic) [AMINO(2-BROMOPHENYL)METHYLPHOSPHONIC ACID], the IC50 is 63 mM.

As to `O=P(O)(O)C(Nc1ccc(Cl)cc1Cl)P(=O)(O)O` [2,4-DICHLOROPHENYLAMINOMETHYLENEBISPHOSPHONIC ACID], the IC50 stood at 0.5 mM. As for `O=P(O)(O)C(Nc1cccc(Cl)c1Cl)P(=O)(O)O` [2,3-DICHLOROPHENYLAMINOMETHYLENEBISPHOSPHONIC ACID], the IC50 was determined as 0.102 mM. Then `O=P(O)(O)C(O)c1ccccc1Cl` (racemic) [(2-CHLOROPHENYL)(HYDROXY)METHYLPHOSPHONIC ACID], with 7.1 mM; and `NC(c1cccc(Cl)c1Cl)P(=O)(O)O` (racemic) [AMINO(2,3-DICHLOROPHENYL)METHYLPHOSPHONIC ACID], with 4.6 mM; and `O=P(O)(O)C(Nc1cc(Cl)cc(Cl)c1)P(=O)(O)O` [(3,5-DICHLOROPHENYLAMINO)METHYLENEDIPHOSPHONIC ACID], with 0.077 mM.

Take `O=P(O)(O)C(O)c1cccc(Cl)c1` (racemic) [(3-CHLOROPHENYL)(HYDROXY)METHYLPHOSPHONIC ACID]: the IC50 was determined as 5.1 mM. On to `NC(c1ccc(Cl)cc1Cl)P(=O)(O)O` (racemic) [AMINO(2,4-DICHLOROPHENYL)METHYLPHOSPHONIC ACID], for which the IC50 is 8.2 mM.

Regarding `COc1cccc(C(N)P(=O)(O)O)c1OC` (racemic) [AMINO(2,3-DIMETHOXYPHENYL)METHYLPHOSPHONIC ACID], the IC50 stood at 16 mM.

Consider `O=P(O)(O)C(Nc1ccc(Cl)c(Cl)c1)P(=O)(O)O` [3,4-DICHLOROPHENYLAMINOMETHYLENEBISPHOSPHONIC ACID], for which the IC50 was 0.268 mM. Take `NC(c1ccccc1Cl)P(=O)(O)O` (racemic) [AMINO(2-CHLOROPHENYL)METHYLPHOSPHONIC ACID]: the IC50 is 10.6 mM. Then `O=P(O)(O)C(O)c1ccc(Cl)c(Cl)c1` (racemic) [(3,4-DICHLOROPHENYL)(HYDROXY)METHYLPHOSPHONIC ACID], with 1.4 mM; and `O=P(O)(O)C(O)c1c(Cl)cccc1Cl` (racemic) [(2,6-DICHLOROPHENYL)(HYDROXY)METHYLPHOSPHONIC ACID], with 8.1 mM. With `NC(c1ccccc1F)P(=O)(O)O` (racemic) [AMINO(2-FLUOROPHENYL)METHYLPHOSPHONIC ACID], the IC50 is 6.6 mM.

With `O=P(O)(O)C(Nc1c(Cl)cccc1Cl)P(=O)(O)O` [2,6-DICHLOROPHENYLAMINOMETHYLENEBISPHOSPHONIC ACID], the IC50 came out at 0.112 mM.
